# High-throughput results deposited in PubChem by several laboratories.
# This excerpt belongs to a sample that is enriched for hits.
# Xi reactivation = activators of X-chromosome reactivation in mouse fibroblasts; XiGFP mouse fibroblasts, % GFP-positive cells imaging, 3 d; cells co-treated with 5-aza-dC sensitizer; scaled so ellipticine positive control = 100%; activation, % at 7.58 µM; actives 0.055% (n = 360,000);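 active = mean normalized replicate activation at least 10% and every replicate at or above 10%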;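 note: 0% = median of on-plate neutral control wells and 100% = ellipticine 6 µM median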
#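 assay system = SV40-immortalized XiGFP fibroblast cells, line 68-5-11 | buffer or medium = DMEM plus 5-aza-dC sensitizer | doses = single-point pinned compound dosing | times = 3-day compound exposure, then 15 min fixation at room temperature | benchmarks = positive control ellipticine, 6 µM final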
# Myeloid diff 2 = compounds promoting myeloid differentiation; ER-HoxA9 myeloid progenitors, lysozyme-GFP differentiation, flow cytometry; calls only at 10 µM; actives 1% (n = 360,000);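 active = normalized GFP-positive differentiation at or above the plate's own cutoff, the solvent-only control mean plus 3 SD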;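 note: cells exposed to compound for four days before flow analysis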
# ABCB6 inh 2 = blocks the human ABCB6 transporter; K562-ABCB6 porphyrin accumulation, flow cytometry, 1 h; active compounds read low; fluorescence ratio to DMSO, % at 10 µM; actives 0.19% (n = 360,000);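 active = fluorescence ratio to DMSO below 75%, the collection mean minus 3 SD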;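 note: signal is porphyrin accumulated inside mitochondria; 100% equals median channel fluorescence of DMSO control wells; lower ratio means ABCB6 inhibition with less porphyrin fluorescence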
# Target sequence (Q9NP58 whole entry, looked up): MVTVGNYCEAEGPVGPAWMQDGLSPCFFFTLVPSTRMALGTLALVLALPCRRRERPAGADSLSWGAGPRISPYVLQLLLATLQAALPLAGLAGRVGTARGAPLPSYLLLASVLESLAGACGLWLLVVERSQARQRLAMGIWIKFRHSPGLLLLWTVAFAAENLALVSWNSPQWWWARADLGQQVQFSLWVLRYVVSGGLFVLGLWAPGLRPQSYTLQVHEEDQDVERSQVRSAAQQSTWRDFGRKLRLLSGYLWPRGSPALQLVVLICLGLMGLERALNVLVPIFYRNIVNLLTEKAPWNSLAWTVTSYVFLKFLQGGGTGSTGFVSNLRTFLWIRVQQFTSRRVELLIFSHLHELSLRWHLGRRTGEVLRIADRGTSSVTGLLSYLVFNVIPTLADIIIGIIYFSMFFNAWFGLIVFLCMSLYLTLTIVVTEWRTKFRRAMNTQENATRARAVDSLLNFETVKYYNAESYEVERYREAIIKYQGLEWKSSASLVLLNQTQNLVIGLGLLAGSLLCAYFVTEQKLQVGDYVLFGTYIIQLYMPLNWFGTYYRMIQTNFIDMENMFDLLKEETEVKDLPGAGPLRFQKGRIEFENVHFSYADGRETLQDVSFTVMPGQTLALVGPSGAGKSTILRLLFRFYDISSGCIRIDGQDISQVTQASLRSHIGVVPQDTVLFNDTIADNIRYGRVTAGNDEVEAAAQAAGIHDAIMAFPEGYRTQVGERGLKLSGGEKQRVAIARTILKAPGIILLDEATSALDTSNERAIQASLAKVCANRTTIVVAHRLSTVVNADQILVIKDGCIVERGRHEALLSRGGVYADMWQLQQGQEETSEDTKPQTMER
# Myeloid diff = compounds promoting myeloid differentiation. shares compounds with Myeloid diff 2. ER-HoxA9 myeloid progenitors, GFP/Mac1 double-positive flow. calls only. actives 2% (n = 2,300). AID 651706;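 active = share of green or green-and-red cells above 9 and 9% in run 1 or 4 and 3% in run 2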
# GFP autofluor = compound fluorescence in myeloid differentiation counter-screen; shares compounds with Myeloid diff 2; ER-HoxA9 myeloid progenitors, no estrogen, GFP autofluorescence flow cytometry; vehicle wells 0%, positive control 100%; fluorescence response, % (no concentration beside the values); actives 7.4% (n = 2,300);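 active = over 5% cells positive for green fluorescent reporter, or over 2% positive for both it and APC stain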;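 note: range taken on the double positive population between DMSO and positive control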
# * = called active by the depositor; i = inactive; ? = inconclusive; . = not tested or not shown; + = active, no number.
SMILES,Xi reactivation,Myeloid diff 2,ABCB6 inh 2,Myeloid diff,GFP autofluor
CCCC(c1nnnn1C1CCCC1)N1CCN(C(=O)c2ccco2)CC1 (stereo not given),.,i,94,.,.
O=C(O)CCCN1C(=O)/C(=C\c2ccc(-c3nc4ccccc4s3)o2)SC1=S,0,+,101,i,0
COc1ccc(C2C(C(=O)c3ccco3)=C(O)C(=O)N2CCOCCO)cc1OC (stereo not given),.,i,97,.,.
C[C@@H]1CN([C@H](C)CO)C(=O)c2cc(NS(=O)(=O)c3cccs3)ccc2O[C@@H](C)CCCCO[C@H]1CN(C)Cc1ccc2c(c1)OCO2,0,.,.,.,.
Cc1noc(C)c1NC(=O)Nc1ccc2c(c1)C(=O)N([C@H](C)CO)C[C@@H](C)[C@@H](CN(C)C(=O)Nc1ccccc1)OCCCC[C@@H](C)O2,0,.,.,.,.
C[C@@H]1CN([C@@H](C)CO)C(=O)c2cccc(NS(=O)(=O)c3ccc(F)cc3)c2O[C@@H]1CN(C)Cc1ccc(Cl)c(Cl)c1,0,.,.,.,.
CCOC(=O)/C(=C/C=C1\Sc2ccccc2N1CC)C(C)=O,.,i,106,i,0
Cc1c(C(=O)NCc2ccc(Cl)c(Cl)c2)sc(=O)n1Cc1ccc(S(=O)(=O)N(C)C)cc1,0,?,102,.,.
COc1cccc(CNc2ccc(S(N)(=O)=O)cc2)c1OCc1ccccc1F,1,i,96,.,.
Nc1c(Cl)cc2c(c1Oc1ccccc1)C(=O)c1ccccc1C2=O,.,+,126,i,0
Cc1ccc(CC(CC(=O)O)C(=O)NC2CCCCC2)cc1 (stereo not given),.,+,102,i,0
CCOc1[nH]n(-c2ccccc2)c(=O)c1C=Nc1ccc(Cl)cc1,.,i,89,.,.
O=C1CCC/C(=N/NC(=O)c2ccc(NS(=O)(=O)c3cccs3)cc2)C1,0,i,80,i,0
C[C@@H](NC(=O)C[C@H]1CC[C@@H](NS(=O)(=O)c2cccc(F)c2)[C@H](CO)O1)c1ccccc1,1,.,.,.,.
CN(Cc1nc(-c2cnccn2)no1)C1CC(C)(C)NC(C)(C)C1,0,i,102,i,0
CO[C@@H]1CN(C)C(=O)c2cc(NS(=O)(=O)c3cn(C)cn3)ccc2OC[C@@H](C)N(CC2CC2)C[C@H]1C,1,.,.,.,.
CSc1nc(-c2ccccc2)nc(NC(=O)c2ccccc2)c1C(C)=O,-1,i,94,.,.
O=C(O)c1ccc(N2C(=O)CC(SC(=Nc3ccccc3)Nc3ccccc3)C2=O)cc1 (stereo not given),0,i,96,.,.
C[C@@H]1CN([C@@H](C)CO)C(=O)c2cc(NS(=O)(=O)c3cccs3)ccc2O[C@@H](C)CCCCO[C@@H]1CN(C)C(=O)Nc1ccc(C(F)(F)F)cc1,0,.,.,.,.
O=C(C1CCC(=O)N(C2CC2)C1)N1CCC(Oc2cccc(F)c2)CC1 (stereo not given),0,i,107,.,.
Cc1cccc(NC(=O)CSc2nc(=O)n(CCCN3CCOCC3)c3c2CCCC3)c1,0,+,94,i,0
CCCCN(C)C1=Nc2cccc3cccc1c23,.,+,95,i,0
C[C@@H]1CCCCO[C@@H](CN(C)Cc2ccc(C(F)(F)F)cc2)[C@H](C)CN([C@@H](C)CO)C(=O)c2cc(NC(=O)CCC(F)(F)F)ccc2O1,-1,.,.,.,.
N#CC1=C(S)N(c2ccccc2)C(c2ccc(-c3ccc(Cl)c(Cl)c3)o2)NC1=O (stereo not given),2,i,102,.,.
C[C@H]1CN([C@@H](C)CO)C(=O)c2cccc(NS(=O)(=O)c3ccc(F)cc3)c2O[C@H]1CN(C)CC1CC1,-1,.,.,.,.
SMILES,Xi reactivation,Myeloid diff 2,ABCB6 inh 2,Myeloid diff,GFP autofluor
COc1ccc(CCn2c(C)c(C(C)=O)c3cc(OC(=O)c4ccco4)ccc32)cc1OC,.,i,89,.,.
CSc1nc(N)nc(SCC(=O)Nc2cccc(F)c2)c1C#N,0,i,94,.,.
CCCCOc1cccc(C2C(C(=O)c3ccc(C)o3)=C(O)C(=O)N2c2nnc(C)s2)c1 (stereo not given),0,+,108,i,2
CC(C)Cc1ccc(C(C)C(=O)Nc2ncccn2)cc1 (stereo not given),0,i,101,.,.
COc1cc2c(cc1OC)CN(CC(=O)NC(=O)NCc1ccccc1)CC2,0,+,100,i,0
O=C1c2cccc3c(N4CCCCC4)ccc(c23)C(=O)N1c1cccc(O)c1,2,+,204,i,0
O=C(N/N=C/c1ccc([N+](=O)[O-])s1)c1ccccc1,0,i,104,.,.
Cc1noc(C)c1S(=O)(=O)Nc1ccc2c(c1)C(=O)N([C@@H](C)CO)C[C@H](C)[C@H](CN(C)C(=O)CCCN(C)C)OCCCC[C@H](C)O2,0,.,.,.,.
O=C(NCCN1CCOCC1)c1ccc(Cl)cc1,0,i,96,.,.
